Assays:
[1] = target: T1, ZMYND8-PHD/Bromo (ZMYND8-PB) (Homo sapiens, UniProt Q9ULU4); experiment: Isothermal titration calorimetry; type: binding; details: ITC
T1 sequence (Q9ULU4 75-268 limits assumed): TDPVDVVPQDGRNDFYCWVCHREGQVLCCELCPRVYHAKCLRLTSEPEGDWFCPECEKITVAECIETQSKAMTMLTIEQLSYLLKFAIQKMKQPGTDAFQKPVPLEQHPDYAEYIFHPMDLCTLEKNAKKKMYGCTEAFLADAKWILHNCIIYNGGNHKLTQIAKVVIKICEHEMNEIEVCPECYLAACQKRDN
Method in brief: (§1)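 ZMYND8 PHD/Bromo/PWWP region, with its point and deletion mutants, was cloned into a bacterial GST-fusion expression vector and expressed as recombinant protein. Binding to histone H3 peptides was measured by isothermal titration calorimetry, and KD was taken from the titration.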

[2] = target: T2, ZMYND8-PHD/Bromo/PWWP (ZMYND8-PBP) (Homo sapiens, UniProt Q9ULU4); experiment: Isothermal titration calorimetry; type: binding; details: ITC
T2 sequence (Q9ULU4 93-426 isoform Q9ULU4-10): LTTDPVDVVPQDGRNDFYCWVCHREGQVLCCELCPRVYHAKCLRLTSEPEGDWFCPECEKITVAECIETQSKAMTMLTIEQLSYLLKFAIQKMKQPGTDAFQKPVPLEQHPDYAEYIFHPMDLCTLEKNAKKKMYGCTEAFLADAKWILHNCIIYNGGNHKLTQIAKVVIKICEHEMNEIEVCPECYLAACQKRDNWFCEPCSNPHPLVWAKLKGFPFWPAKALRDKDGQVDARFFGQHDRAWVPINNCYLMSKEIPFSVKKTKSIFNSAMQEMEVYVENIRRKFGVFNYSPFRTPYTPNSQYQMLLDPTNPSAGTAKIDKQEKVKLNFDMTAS
Method in brief: as §1

[3] = tested on: GST-tagged ZMYND8-PB (ZMYND8-PHD/Bromo); experiment: Peptide pull-down assay, GST-tagged ZMYND8-PB; type: binding, human; details: biotinylated peptides
Method in brief: (§2)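 Biotinylated histone peptides were used to pull down GST-tagged ZMYND8 fragments expressed in bacteria from a GST-fusion vector. These fragments were PHD/Bromo, PHD/Bromo/PWWP, or deletion mutants of PHD/Bromo. The deletion mutants were tested against the H3 (1-21) peptide.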

ZMYND8-PHD = experiment: Peptide pull-down assay, ZMYND8-PHD alone; type: binding, human; details: H3 (1-21) peptide
Method in brief: as §2

[4] = tested on: ZMYND8-PBP, alanine mutation of D96; experiment: ITC, ZMYND8-PBP alanine mutant of D96; type: binding, human; details: H3K4me0 (1-25aa)
Method in brief: as §1

[5] = tested on: ZMYND8-PBP, alanine mutation of D99; experiment: ITC, ZMYND8-PBP alanine mutant of D99; type: binding, human; details: H3K4me0 (1-25aa)
Method in brief: as §1

[6] = tested on: ZMYND8-PBP, alanine mutation of D104; experiment: ITC, ZMYND8-PBP alanine mutant of D104; type: binding, human; details: H3K4me0 (1-25aa)
Method in brief: as §1

ZMYND8-PBP, D108A = experiment: ITC, ZMYND8-PBP alanine mutant of D108; type: binding, human; details: H3K4me0 (1-25aa)
Method in brief: as §1

[7] = tested on: ZMYND8-PBP, alanine mutation of E124; experiment: ITC, ZMYND8-PBP alanine mutant of E124; type: binding, human; details: H3K4me0 (1-25aa)
Method in brief: as §1

[8] = tested on: N-terminal truncated version of ZMYND8-PBP (residue 103-426); experiment: ITC, N-terminal truncated ZMYND8-PBP; type: binding, human; details: H3K4me0 (1-25aa)
Method in brief: as §1

ZMYND8-PBP, F109D = experiment: ITC, ZMYND8-PBP F109D; type: binding, human; details: H3K4me0 (1-25aa), relative to ZMYND8-PBP
Method in brief: as §1

Kd [1]: ~15 µM | Kd [2]: ~7.2 µM | H3K4me0-binding activity of mutant [4]: significant losses | H3K4me0-binding activity of mutant [5]: significant losses | H3K4me0-binding activity of mutant [6]: significant losses | H3K4me0-binding activity of mutant (ZMYND8-PBP, D108A): significant losses | H3K4me0-binding activity of mutant [7]: significant losses | H3K4me0-binding activity of truncated ZMYND8-PBP [8]: significant losses | enhancement of PBP's binding activity by F109D (ZMYND8-PBP, F109D): ~ 11 fold
Substance: H3K4me0: unmethylated H3K4 (H3 [1-21aa]; referred to as "H3K4me0")
interaction with ZMYND8-PB (pull-down), 300 mM NaCl wash [3]: interacted | interaction with ZMYND8-PHD alone (pull-down) (ZMYND8-PHD): did not interact

— PMC4975651 (Molecular cell, 2016)
